Source: ChEMBL document CHEMBL1770131, “Radiosynthesis and preliminary evaluation of 4-[18F]fluoro-N-[4-[6-(isopropylamino)pyrimidin-4-yl]-1,3-thiazol-2-yl]-N-methylbenzamide as a new positron emission tomography ligand for metabotropic glutamate receptor subtype 1” (Bioorg Med Chem Lett, 2011)
Activity calls are given as the source filed them. The calls are words filed in the database; no cut-off is given here.

How the values were obtained:
Conditions in all cases: 1 M, tested as the 18F-labelled form
[1] = biological target: Metabotropic glutamate receptor 1 (Rattus norvegicus) (UniProt P23385); experiment: Binding affinity to mGluR1 in rat hippocampus at 1 MBq/ml after 30 mins by autoradiography in presence of 1 uM non-radiolabeled compound; type: tissue-based
Chain of Metabotropic glutamate receptor 1 (Rattus norvegicus) (P23385 19-1199 limits assumed): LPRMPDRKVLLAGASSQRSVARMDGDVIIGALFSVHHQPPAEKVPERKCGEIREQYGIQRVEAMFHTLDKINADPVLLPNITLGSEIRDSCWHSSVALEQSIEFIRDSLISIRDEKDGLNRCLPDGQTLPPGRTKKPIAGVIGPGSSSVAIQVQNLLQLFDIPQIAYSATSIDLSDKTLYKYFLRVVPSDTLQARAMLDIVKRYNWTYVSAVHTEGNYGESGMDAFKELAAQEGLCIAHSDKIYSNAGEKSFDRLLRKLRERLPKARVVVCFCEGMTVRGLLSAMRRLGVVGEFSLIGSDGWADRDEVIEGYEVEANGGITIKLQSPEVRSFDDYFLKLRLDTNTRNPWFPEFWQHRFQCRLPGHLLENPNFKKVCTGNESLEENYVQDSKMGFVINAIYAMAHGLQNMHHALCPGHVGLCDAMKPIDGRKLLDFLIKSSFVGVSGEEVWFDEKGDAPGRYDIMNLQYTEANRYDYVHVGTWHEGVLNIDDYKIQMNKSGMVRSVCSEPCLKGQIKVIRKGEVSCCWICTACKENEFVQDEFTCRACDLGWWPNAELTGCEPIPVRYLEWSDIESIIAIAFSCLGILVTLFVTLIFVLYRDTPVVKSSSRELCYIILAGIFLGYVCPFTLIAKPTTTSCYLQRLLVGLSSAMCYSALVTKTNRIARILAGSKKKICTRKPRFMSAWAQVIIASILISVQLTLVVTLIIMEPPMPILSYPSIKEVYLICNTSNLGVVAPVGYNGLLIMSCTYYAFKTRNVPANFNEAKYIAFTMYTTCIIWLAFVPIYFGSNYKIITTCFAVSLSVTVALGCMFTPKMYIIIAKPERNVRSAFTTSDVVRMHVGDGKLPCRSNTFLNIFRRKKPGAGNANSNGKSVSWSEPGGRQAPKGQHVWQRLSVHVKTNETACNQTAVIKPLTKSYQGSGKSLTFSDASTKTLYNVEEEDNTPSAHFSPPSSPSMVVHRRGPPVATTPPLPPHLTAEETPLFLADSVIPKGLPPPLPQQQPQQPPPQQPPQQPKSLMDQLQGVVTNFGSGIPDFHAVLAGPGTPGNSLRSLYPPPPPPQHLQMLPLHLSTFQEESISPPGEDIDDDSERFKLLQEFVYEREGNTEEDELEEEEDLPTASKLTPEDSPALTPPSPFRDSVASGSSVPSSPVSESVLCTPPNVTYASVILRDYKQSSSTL
In short: (§1)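 Rat brain sections pre-incubated 3 × 5 min at room temperature in Tris-HCl (50 mM, pH 7.4, 1.2 mM MgCl2, 2 mM CaCl2). Then incubated 30 min at room temperature in fresh buffer with radioligand (1 MBq/mL; in saline with 5% ethanol and Tween80), with or without 1 µM unlabeled ligand, JNJ16259685 or MPEP. Washed 3 × 5 min in cold buffer, dipped in cold water, air-dried, exposed to imaging plate.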

[2] = biological target: Metabotropic glutamate receptor 1 (Rattus norvegicus) (UniProt P23385); experiment: Binding affinity to mGluR1 in rat striatum at 1 MBq/ml after 30 mins by autoradiography; type: tissue-based; in short: as §1
[3] = biological target: Metabotropic glutamate receptor 1 (Rattus norvegicus) (UniProt P23385); experiment: Binding affinity to mGluR1 in rat thalamus at 1 MBq/ml after 30 mins by autoradiography in presence of 1 uM non-radiolabeled compound; type: tissue-based; in short: as §1
[4] = biological target: Metabotropic glutamate receptor 1 (Rattus norvegicus) (UniProt P23385); experiment: Binding affinity to mGluR1 in rat cerebellum at 1 MBq/ml after 30 mins by autoradiography in presence of 1 uM of mGluR1 antagonist JNJ16259685; type: tissue-based; in short: as §1
[5] = biological target: Metabotropic glutamate receptor 1 (Rattus norvegicus) (UniProt P23385); experiment: Binding affinity to mGluR1 in rat cerebellum at 1 MBq/ml after 30 mins by autoradiography; type: tissue-based; in short: as §1
[6] = biological target: Metabotropic glutamate receptor 1 (Rattus norvegicus) (UniProt P23385); experiment: Binding affinity to mGluR1 in rat pons-medulla at 1 MBq/ml after 30 mins by autoradiography in presence of 1 uM of mGluR1 antagonist JNJ16259685; in short: as §1
[7] = biological target: Metabotropic glutamate receptor 1 (Rattus norvegicus) (UniProt P23385); experiment: Binding affinity to mGluR1 in rat hippocampus at 1 MBq/ml after 30 mins by autoradiography in presence of 1 uM of mGluR1 antagonist JNJ16259685; type: tissue-based; in short: as §1
[8] = biological target: Metabotropic glutamate receptor 1 (Rattus norvegicus) (UniProt P23385); experiment: Binding affinity to mGluR1 in rat cerebral cortex at 1 MBq/ml after 30 mins by autoradiography in presence of 1 uM non-radiolabeled compound; type: tissue-based; in short: as §1
[9] = biological target: Metabotropic glutamate receptor 1 (Rattus norvegicus) (UniProt P23385); experiment: Binding affinity to mGluR1 in rat striatum at 1 MBq/ml after 30 mins by autoradiography in presence of 1 uM of mGluR5 antagonist MPEP; type: tissue-based; in short: as §1
[10] = biological target: Metabotropic glutamate receptor 1 (Rattus norvegicus) (UniProt P23385); experiment: Binding affinity to mGluR1 in rat thalamus at 1 MBq/ml after 30 mins by autoradiography in presence of 1 uM of mGluR1 antagonist JNJ16259685; type: tissue-based; in short: as §1
[11] = biological target: Metabotropic glutamate receptor 1 (Rattus norvegicus) (UniProt P23385); experiment: Binding affinity to mGluR1 in rat hippocampus at 1 MBq/ml after 30 mins by autoradiography in presence of 1 uM of mGluR5 antagonist MPEP; type: tissue-based; in short: as §1
[12] = biological target: Metabotropic glutamate receptor 1 (Rattus norvegicus) (UniProt P23385); experiment: Binding affinity to mGluR1 in rat thalamus at 1 MBq/ml after 30 mins by autoradiography; type: tissue-based; in short: as §1
[13] = biological target: Metabotropic glutamate receptor 1 (Rattus norvegicus) (UniProt P23385); experiment: Binding affinity to mGluR1 in rat cerebral cortex at 1 MBq/ml after 30 mins by autoradiography in presence of 1 uM of mGluR1 antagonist JNJ16259685; type: tissue-based; in short: as §1
[14] = biological target: Metabotropic glutamate receptor 1 (Rattus norvegicus) (UniProt P23385); experiment: Binding affinity to mGluR1 in rat striatum at 1 MBq/ml after 30 mins by autoradiography in presence of 1 uM non-radiolabeled compound; type: tissue-based; in short: as §1
[15] = biological target: Metabotropic glutamate receptor 1 (Rattus norvegicus) (UniProt P23385); experiment: Binding affinity to mGluR1 in rat cerebellum at 1 MBq/ml after 30 mins by autoradiography in presence of 1 uM non-radiolabeled compound; type: tissue-based; in short: as §1
[16] = biological target: Metabotropic glutamate receptor 1 (Rattus norvegicus) (UniProt P23385); experiment: Binding affinity to mGluR1 in rat whole brain at 1 MBq/ml after 30 mins by autoradiography in presence of 1 uM non-radiolabeled compound; in short: as §1
[17] = biological target: Metabotropic glutamate receptor 1 (Rattus norvegicus) (UniProt P23385); experiment: Binding affinity to mGluR1 in rat thalamus at 1 MBq/ml after 30 mins by autoradiography in presence of 1 uM of mGluR5 antagonist MPEP; type: tissue-based; in short: as §1
[18] = biological target: Metabotropic glutamate receptor 1 (Rattus norvegicus) (UniProt P23385); experiment: Binding affinity to mGluR1 in rat cerebellum at 1 MBq/ml after 30 mins by autoradiography in presence of 1 uM of mGluR5 antagonist MPEP; type: tissue-based; in short: as §1
[19] = biological target: Metabotropic glutamate receptor 1 (Rattus norvegicus) (UniProt P23385); experiment: Binding affinity to mGluR1 in rat cerebral cortex at 1 MBq/ml after 30 mins by autoradiography in presence of 1 uM of mGluR5 antagonist MPEP; type: tissue-based; in short: as §1
[20] = biological target: Metabotropic glutamate receptor 1 (Rattus norvegicus) (UniProt P23385); experiment: Binding affinity to mGluR1 in rat cerebral cortex at 1 MBq/ml after 30 mins by autoradiography; type: tissue-based; in short: as §1
[21] = biological target: Metabotropic glutamate receptor 1 (Rattus norvegicus) (UniProt P23385); experiment: Binding affinity to mGluR1 in rat pons-medulla at 1 MBq/ml after 30 mins by autoradiography in presence of 1 uM of mGluR5 antagonist MPEP; in short: as §1
[22] = biological target: Metabotropic glutamate receptor 1 (Rattus norvegicus) (UniProt P23385); experiment: Binding affinity to mGluR1 in rat pons-medulla at 1 MBq/ml after 30 mins by autoradiography; in short: as §1
[23] = biological target: Metabotropic glutamate receptor 1 (Rattus norvegicus) (UniProt P23385); experiment: Binding affinity to mGluR1 in rat whole brain at 1 MBq/ml after 30 mins by autoradiography in presence of 1 uM of mGluR1 antagonist JNJ16259685; in short: as §1
[24] = biological target: Metabotropic glutamate receptor 1 (Rattus norvegicus) (UniProt P23385); experiment: Binding affinity to mGluR1 in rat pons-medulla at 1 MBq/ml after 30 mins by autoradiography in presence of 1 uM non-radiolabeled compound; in short: as §1
[25] = biological target: Metabotropic glutamate receptor 1 (Rattus norvegicus) (UniProt P23385); experiment: Binding affinity to mGluR1 in rat striatum at 1 MBq/ml after 30 mins by autoradiography in presence of 1 uM of mGluR1 antagonist JNJ16259685; type: tissue-based; in short: as §1
[26] = biological target: Metabotropic glutamate receptor 1 (Rattus norvegicus) (UniProt P23385); experiment: Binding affinity to mGluR1 in rat hippocampus at 1 MBq/ml after 30 mins by autoradiography; type: tissue-based; in short: as §1

SMILES: CC(C)Nc1cc(-c2csc(N(C)C(=O)c3ccc(F)cc3)n2)ncn1
- Activity [1]: inactive
- Activity [2]: 568 PSL/mm2
- Activity [3]: inactive
- Activity [4]: inactive
- Activity [5]: 719 PSL/mm2
- Activity [6]: inactive
- Activity [7]: inactive
- Activity [8]: inactive
- Activity [9]: 497 PSL/mm2
- Activity [10]: inactive
- Activity [11]: 602 PSL/mm2
- Activity [12]: 739 PSL/mm2
- Activity [13]: inactive
- Activity [14]: inactive
- Activity [15]: inactive
- Activity [16]: 6.9 PSL/mm2
- Activity [17]: 618 PSL/mm2
- Activity [18]: 683 PSL/mm2
- Activity [19]: 316 PSL/mm2
- Activity [20]: 375 PSL/mm2
- Activity [21]: 181 PSL/mm2
- Activity [22]: 222 PSL/mm2
- Activity [23]: 6.7 PSL/mm2
- Activity [24]: inactive
- Activity [25]: inactive
- Activity [26]: 680 PSL/mm2
